{"source": "ChEMBL document CHEMBL4706495", "about": "“A novel class of small molecule inhibitors with radioprotective properties” (Eur J Med Chem, 2020)", "key": {"[1]": {"tested_on": "Jurkat", "test": "Cytotoxicity against human Jurkat cells assessed as cell viability at 10 uM measured after 48 hrs by WST-1 assay relative to control", "type": "functional", "settings": "read-out: Activity", "procedure,_shortened": "(§1)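 Ten-line human panel (9 cancer, 1 non-cancerous). Cells were seeded at a pre-established optimal density (500–30 × 10³ per well) and settled overnight. Compounds came from 10 mM DMSO stocks and were tested at two concentrations. WST-1 readout followed the manufacturer's protocol at the end of cultivation. Viability is expressed as % of untreated control cells, mean of three independent experiments.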"}, "[2]": {"tested_on": "MOLT-4", "test": "Cytotoxicity against human MOLT-4 cells assessed as cell viability at 10 uM measured after 48 hrs by WST-1 assay relative to control", "type": "functional", "settings": "read-out: Activity", "procedure,_shortened": "as §1"}, "[3]": {"tested_on": "A549", "test": "Cytotoxicity against human A549 cells assessed as cell viability at 10 uM measured after 48 hrs by WST-1 assay relative to control", "type": "functional", "settings": "read-out: Activity", "procedure,_shortened": "as §1"}, "[4]": {"tested_on": "HT-29", "test": "Cytotoxicity against human HT-29 cells assessed as cell viability at 10 uM measured after 48 hrs by WST-1 assay relative to control", "type": "functional", "settings": "read-out: Activity", "procedure,_shortened": "as §1"}, "[5]": {"tested_on": "PANC-1", "test": "Cytotoxicity against human PANC-1 cells assessed as cell viability at 10 uM measured after 48 hrs by WST-1 assay relative to control", "type": "functional", "settings": "read-out: Activity", "procedure,_shortened": "as §1"}, "[6]": {"tested_on": "A2780", "test": "Cytotoxicity against human A2780 cells assessed as cell viability at 10 uM measured after 48 hrs by WST-1 assay relative to control", "type": "functional", "settings": "read-out: Activity", "procedure,_shortened": "as §1"}, "[7]": {"tested_on": "HeLa", "test": "Cytotoxicity against human HeLa cells assessed as cell viability at 10 uM measured after 48 hrs by WST-1 assay relative to control", "type": "functional", "settings": "read-out: Activity", "procedure,_shortened": "as §1"}, "[8]": {"tested_on": "MCF7", "test": "Cytotoxicity against human MCF7 cells assessed as cell viability at 10 uM measured after 48 hrs by WST-1 assay relative to control", "type": "functional", "settings": "read-out: Activity", "procedure,_shortened": "as §1"}, "[9]": {"tested_on": "SAOS-2", "test": "Cytotoxicity against human SAOS-2 cells assessed as cell viability at 10 uM measured after 48 hrs by WST-1 assay relative to control", "type": "functional", "settings": "read-out: Activity", "procedure,_shortened": "as §1"}, "[10]": {"test": "Cytotoxicity against human MRC5 cells assessed as cell viability at 10 uM measured after 48 hrs by WST-1 assay relative to control", "type": "cell-based", "settings": "read-out: Activity", "procedure,_shortened": "as §1"}, "[11]": {"tested_on": "Jurkat", "test": "Cytotoxicity against human Jurkat cells assessed as cell viability at 100 uM measured after 48 hrs by WST-1 assay relative to control", "type": "functional", "settings": "read-out: Activity", "procedure,_shortened": "as §1"}, "[12]": {"tested_on": "MOLT-4", "test": "Cytotoxicity against human MOLT-4 cells assessed as cell viability at 100 uM measured after 48 hrs by WST-1 assay relative to control", "type": "functional", "settings": "read-out: Activity", "procedure,_shortened": "as §1"}, "[13]": {"tested_on": "A549", "test": "Cytotoxicity against human A549 cells assessed as cell viability at 100 uM measured after 48 hrs by WST-1 assay relative to control", "type": "functional", "settings": "read-out: Activity", "procedure,_shortened": "as §1"}, "[14]": {"tested_on": "HT-29", "test": "Cytotoxicity against human HT-29 cells assessed as cell viability at 100 uM measured after 48 hrs by WST-1 assay relative to control", "type": "functional", "settings": "read-out: Activity", "procedure,_shortened": "as §1"}, "[15]": {"tested_on": "PANC-1", "test": "Cytotoxicity against human PANC-1 cells assessed as cell viability at 100 uM measured after 48 hrs by WST-1 assay relative to control", "type": "functional", "settings": "read-out: Activity", "procedure,_shortened": "as §1"}, "[16]": {"tested_on": "A2780", "test": "Cytotoxicity against human A2780 cells assessed as cell viability at 100 uM measured after 48 hrs by WST-1 assay relative to control", "type": "functional", "settings": "read-out: Activity", "procedure,_shortened": "as §1"}, "[17]": {"tested_on": "HeLa", "test": "Cytotoxicity against human HeLa cells assessed as cell viability at 100 uM measured after 48 hrs by WST-1 assay relative to control", "type": "functional", "settings": "read-out: Activity", "procedure,_shortened": "as §1"}, "[18]": {"tested_on": "MCF7", "test": "Cytotoxicity against human MCF7 cells assessed as cell viability at 100 uM measured after 48 hrs by WST-1 assay relative to control", "type": "functional", "settings": "read-out: Activity", "procedure,_shortened": "as §1"}, "[19]": {"tested_on": "SAOS-2", "test": "Cytotoxicity against human SAOS-2 cells assessed as cell viability at 100 uM measured after 48 hrs by WST-1 assay relative to control", "type": "functional", "settings": "read-out: Activity", "procedure,_shortened": "as §1"}, "[20]": {"test": "Cytotoxicity against human MRC5 cells assessed as cell viability at 100 uM measured after 48 hrs by WST-1 assay relative to control", "type": "cell-based", "settings": "read-out: Activity", "procedure,_shortened": "as §1"}, "[21]": {"tested_on": "HT-29", "test": "Cytotoxicity against human HT-29 cells assessed as growth percent at 100 uM by WST-1 assay relative to control", "type": "functional", "settings": "HT-29, read-out: Activity, time 48 hrs"}, "[22]": {"tested_on": "MCF7", "test": "Cytotoxicity against human MCF7 cells assessed as growth percent at 100 uM by WST-1 assay relative to control", "type": "functional", "settings": "MCF7, read-out: Activity, time 48 hrs"}, "[23]": {"tested_on": "A549", "test": "Cytotoxicity against human A549 cells assessed as reduction in cell viability incubated for 24 hrs by MTT assay", "type": "functional, cell-based", "settings": "A549, 24 h", "procedure,_shortened": "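A-549 cells in DMEM with 10% FBS and 1% penicillin-streptomycin were attached overnight. Compounds were prepared in PBS and serially diluted in DMEM, then incubated 24 h. Viability was read by colorimetric MTT reduction against an untreated control on each plate (100%). IC50 came from four-parameter nonlinear regression of the log concentration-response curve, mean ± SEM. MTC is the highest concentration not differing from control (t-test).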"}, "[24]": {"tested_on": "A549", "test": "Cytotoxicity against human A549 cells assessed as maximum tolerated concentration incubated for 24 hrs by MTT assay", "type": "functional", "procedure,_shortened": "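A-549 cells in DMEM with 10% FBS and 1% penicillin-streptomycin, left to attach overnight. Compounds made up in PBS, serially diluted in DMEM, incubated 24 h, then viability read by MTT reduction against untreated controls on each plate. MTC taken as the highest concentration showing no significant difference from non-treated control (t-test).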"}, "[25]": {"tested_on": "MOLT-4", "test": "Radioprotective activity against gamma irradiation-induced apoptosis in human MOLT-4 cells assessed as viable cells at 100 uM pretreated with compound for 1 hr followed by gamma irradiation and measured after 24 hrs by annexinV/propidium iodide staining based flow cytometry (reference value: 40 %)", "type": "functional", "settings": "MOLT-4, light or radiation study, time 25 hrs, read-out: Activity"}, "[26]": {"tested_on": "Jurkat", "test": "Cytotoxicity against human Jurkat cells assessed as cell viability at 1 uM measured after 48 hrs by WST-1 assay relative to control", "type": "functional", "settings": "read-out: Activity"}, "[27]": {"tested_on": "MOLT-4", "test": "Cytotoxicity against human MOLT-4 cells assessed as cell viability at 1 uM measured after 48 hrs by WST-1 assay relative to control", "type": "functional", "settings": "read-out: Activity"}, "[28]": {"tested_on": "A549", "test": "Cytotoxicity against human A549 cells assessed as cell viability at 1 uM measured after 48 hrs by WST-1 assay relative to control", "type": "functional", "settings": "read-out: Activity"}, "[29]": {"tested_on": "HT-29", "test": "Cytotoxicity against human HT-29 cells assessed as cell viability at 1 uM measured after 48 hrs by WST-1 assay relative to control", "type": "functional", "settings": "read-out: Activity"}, "[30]": {"tested_on": "PANC-1", "test": "Cytotoxicity against human PANC-1 cells assessed as cell viability at 1 uM measured after 48 hrs by WST-1 assay relative to control", "type": "functional", "settings": "read-out: Activity"}, "[31]": {"tested_on": "A2780", "test": "Cytotoxicity against human A2780 cells assessed as cell viability at 1 uM measured after 48 hrs by WST-1 assay relative to control", "type": "functional", "settings": "read-out: Activity"}, "[32]": {"tested_on": "HeLa", "test": "Cytotoxicity against human HeLa cells assessed as cell viability at 1 uM measured after 48 hrs by WST-1 assay relative to control", "type": "functional", "settings": "read-out: Activity"}, "[33]": {"tested_on": "MCF7", "test": "Cytotoxicity against human MCF7 cells assessed as cell viability at 1 uM measured after 48 hrs by WST-1 assay relative to control", "type": "functional", "settings": "read-out: Activity"}, "[34]": {"tested_on": "SAOS-2", "test": "Cytotoxicity against human SAOS-2 cells assessed as cell viability at 1 uM measured after 48 hrs by WST-1 assay relative to control", "type": "functional", "settings": "read-out: Activity"}, "[35]": {"test": "Cytotoxicity against human MRC5 cells assessed as cell viability at 1 uM measured after 48 hrs by WST-1 assay relative to control", "type": "cell-based", "settings": "read-out: Activity"}}}
{"smiles": "OCCN1CCN(CC(O)COc2cccc3ccccc23)CC1", "note": "(stereo not given)", "values": [{"measurement": "viability at 10 µM", "setting": "[1]", "result": 96, "unit": "%"}, {"measurement": "viability at 10 µM", "setting": "[2]", "result": 98, "unit": "%"}, {"measurement": "viability at 10 µM", "setting": "[3]", "result": 98, "unit": "%"}, {"measurement": "viability at 10 µM", "setting": "[4]", "result": 93, "unit": "%"}, {"measurement": "viability at 10 µM", "setting": "[5]", "result": 102, "unit": "%"}, {"measurement": "viability at 10 µM", "setting": "[6]", "result": 97, "unit": "%"}, {"measurement": "viability at 10 µM", "setting": "[7]", "result": 99, "unit": "%"}, {"measurement": "viability at 10 µM", "setting": "[8]", "result": 103, "unit": "%"}, {"measurement": "viability at 10 µM", "setting": "[9]", "result": 97, "unit": "%"}, {"measurement": "viability at 48 h, 10 µM", "setting": "[10]", "result": 102, "unit": "%"}, {"measurement": "viability at 100 µM", "setting": "[11]", "result": 76, "unit": "%"}, {"measurement": "viability at 100 µM", "setting": "[12]", "result": 83, "unit": "%"}, {"measurement": "viability at 100 µM", "setting": "[13]", "result": 107, "unit": "%"}, {"measurement": "viability at 100 µM", "setting": "[14]", "result": 53, "unit": "%"}, {"measurement": "viability at 100 µM", "setting": "[15]", "result": 101, "unit": "%"}, {"measurement": "viability at 100 µM", "setting": "[16]", "result": 77, "unit": "%"}, {"measurement": "viability at 100 µM", "setting": "[17]", "result": 129, "unit": "%"}, {"measurement": "viability at 100 µM", "setting": "[18]", "result": 64, "unit": "%"}, {"measurement": "viability at 100 µM", "setting": "[19]", "result": 97, "unit": "%"}, {"measurement": "viability at 48 h, 100 µM", "setting": "[20]", "result": 78, "unit": "%"}, {"measurement": "growth at 100 µM", "setting": "[21]", "result": 53, "unit": "%"}, {"measurement": "growth at 100 µM", "setting": "[22]", "result": 64, "unit": "%"}, {"measurement": "IC50", "setting": "[23]", "result": 420, "unit": "µM"}, {"measurement": "MTD", "setting": "[24]", "result": 0.07, "unit": "mM"}, {"measurement": "viability at 100 µM", "setting": "[25]", "result": 59, "unit": "%"}]}
{"smiles": "COc1cccc2c1C(=O)c1c(O)c3c(c(O)c1C2=O)C[C@@](O)(C(=O)CO)C[C@@H]3O[C@H]1C[C@H](N)[C@H](O)[C@H](C)O1", "note": "[DOXORUBICIN]", "values": [{"measurement": "viability at 1 µM", "setting": "[26]", "result": 2, "unit": "%"}, {"measurement": "viability at 1 µM", "setting": "[27]", "result": 1, "unit": "%"}, {"measurement": "viability at 1 µM", "setting": "[28]", "result": 42, "unit": "%"}, {"measurement": "viability at 1 µM", "setting": "[29]", "result": 55, "unit": "%"}, {"measurement": "viability at 1 µM", "setting": "[30]", "result": 78, "unit": "%"}, {"measurement": "viability at 1 µM", "setting": "[31]", "result": 8, "unit": "%"}, {"measurement": "viability at 1 µM", "setting": "[32]", "result": 76, "unit": "%"}, {"measurement": "viability at 1 µM", "setting": "[33]", "result": 32, "unit": "%"}, {"measurement": "viability at 1 µM", "setting": "[34]", "result": 22, "unit": "%"}, {"measurement": "viability at 48 h, 1 µM", "setting": "[35]", "result": 22, "unit": "%"}]}
